# From ChEMBL document CHEMBL4002575, “Progress in the development of β-lactams as N-Acylethanolamine Acid Amidase (NAAA) inhibitors: Synthesis and SAR study of new, potent N-O-substituted derivatives” (Eur J Med Chem, 2017)
# Active and inactive are the calls of the source. The calls are words filed in the database; no cut-off is given here.
# Assays:
# [1] = biological target: T1, N-acylethanolamine-hydrolyzing acid amidase (Homo sapiens, UniProt Q02083); assay: Inhibition of recombinant human spleen NAAA expressed in HEK293 cells using PAMCA as substrate preincubated for 10 mins followed by substrate addition measured after 50 mins by fluorescence assay
# T1 sequence (Q02083 whole entry): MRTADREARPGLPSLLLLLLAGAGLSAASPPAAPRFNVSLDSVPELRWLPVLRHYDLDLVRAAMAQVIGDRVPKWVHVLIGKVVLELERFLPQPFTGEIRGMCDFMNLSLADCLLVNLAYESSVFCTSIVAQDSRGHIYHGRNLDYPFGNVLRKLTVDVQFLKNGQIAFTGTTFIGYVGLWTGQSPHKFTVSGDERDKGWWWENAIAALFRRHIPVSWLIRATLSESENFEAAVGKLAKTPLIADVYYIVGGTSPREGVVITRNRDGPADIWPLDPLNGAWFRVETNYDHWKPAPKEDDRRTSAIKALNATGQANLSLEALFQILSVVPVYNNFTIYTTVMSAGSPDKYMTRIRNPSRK
# [2] = Apparent half life in PBS at pH 7.4 at 1 uM at 37 degC after 24 hrs in presence of 10% MeCN by UPLC-MS method; format: physicochemical; settings: read-out: t1/2(app)
# In short: (§1)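 Compound incubated 24 h at 37 °C in 0.01 M PBS, pH 7.4, containing 10% MeCN.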
# Mus musculus [3] = assay: Antiinflammatory activity in CD1 mouse assessed as inhibition of carrageenan-induced paw edema at 0.5 to 50 ug/paw administered intraplantarly post carrageenan challenge measured over 2 to 48 hrs by plethysmometer; format: functional
# In short: (§2)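 Male CD1 mice (25-30 g). Paw edema induced by λ-carrageenan (1% w/v in sterile water, 50 µl) injected into the left hind paw. A fresh suspension in 80% sterile saline/10% PEG-400/10% Tween 80 (10 µl per animal) was given by intraplantar injection just after carrageenan, as a single dose of 0.5–50 µg/paw. Edema was read by plethysmometer and heat hyperalgesia by behavioural test, both blind.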
# [4] = Half life in mouse plasma at 2 uM after 2 hrs by LC/MS-MS method; format: ADME, cell-free
# Mus musculus [5] = assay: Analgesic activity in CD1 mouse assessed as inhibition of carrageenan-induced heat hyperalgesia at 0.5 to 50 ug/paw administered intraplantarly post carrageenan challenge measured over 2 to 48 hrs; format: functional; in short: as §2
# [6] = Half life in rat plasma at 2 uM after 2 hrs by LC/MS-MS method; format: ADME, cell-free
# [7] = biological target: T2, Fatty-acid amide hydrolase 1 (Homo sapiens) (UniProt O00519); assay: Inhibition of human FAAH1 expressed in HEK293 cells at 10 uM using [3H]anandamide as substrate preincubated for 10 mins followed by substrate addition measured after 30 mins by liquid scintillation counting method relative to control
# T2 sequence (whole entry): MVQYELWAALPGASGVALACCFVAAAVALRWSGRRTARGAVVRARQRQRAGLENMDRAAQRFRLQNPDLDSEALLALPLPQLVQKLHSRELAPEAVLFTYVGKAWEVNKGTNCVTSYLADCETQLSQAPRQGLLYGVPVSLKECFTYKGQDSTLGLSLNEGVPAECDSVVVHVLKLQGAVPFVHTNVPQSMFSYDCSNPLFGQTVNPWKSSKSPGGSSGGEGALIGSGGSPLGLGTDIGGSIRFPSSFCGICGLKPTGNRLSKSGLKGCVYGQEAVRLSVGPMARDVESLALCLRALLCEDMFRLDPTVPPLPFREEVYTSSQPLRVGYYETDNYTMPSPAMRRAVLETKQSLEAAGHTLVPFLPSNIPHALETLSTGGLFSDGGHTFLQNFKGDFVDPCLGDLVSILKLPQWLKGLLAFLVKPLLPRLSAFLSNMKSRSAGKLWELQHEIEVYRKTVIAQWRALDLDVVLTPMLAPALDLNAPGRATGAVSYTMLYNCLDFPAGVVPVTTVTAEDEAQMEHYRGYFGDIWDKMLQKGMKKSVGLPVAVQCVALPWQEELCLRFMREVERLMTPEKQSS
# Acid ceramidase = biological target: T3, Acid ceramidase (Homo sapiens, UniProt Q13510); assay: Inhibition of human acid ceramidase expressed in HEK293 cells using N-[(1S,2R)-2-hydroxy-1-(hydroxymethyl)-4-(2-oxochromen-7-yl)-oxybutyl]dodecanamide as substrate preincubated for 10 mins followed by substrate addition measured after 3 hrs by fluorescence assay; format: cell-based
# T3 sequence (Q13510 whole entry): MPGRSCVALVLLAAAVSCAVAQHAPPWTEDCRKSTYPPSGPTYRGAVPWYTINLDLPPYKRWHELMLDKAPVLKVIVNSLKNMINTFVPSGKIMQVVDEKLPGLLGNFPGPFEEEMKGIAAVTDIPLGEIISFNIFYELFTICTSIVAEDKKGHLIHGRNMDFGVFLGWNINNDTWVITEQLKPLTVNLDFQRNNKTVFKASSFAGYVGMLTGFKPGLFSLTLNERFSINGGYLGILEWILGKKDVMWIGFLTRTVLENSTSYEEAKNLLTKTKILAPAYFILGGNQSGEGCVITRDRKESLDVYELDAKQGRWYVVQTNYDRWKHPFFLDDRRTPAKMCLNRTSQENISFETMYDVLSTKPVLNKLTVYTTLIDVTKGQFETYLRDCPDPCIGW
# In short: (§3)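 Human acid ceramidase fluorogenic assay. IC50 taken as the mean of three determinations.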
# Homo sapiens = species: Homo sapiens; assay: Selectivity ratio of IC50 for human acid ceramidase to IC50 for recombinant human spleen NAAA
# In short: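 Ratio of h-AC IC50 to h-NAAA IC50, each the mean of three determinations in fluorogenic assays. The NAAA was recombinant human enzyme overexpressed in HEK293 cells, purified, then activated for 3 h at 37 °C at pH 4.5 (phosphate/citrate, 3 mM DTT, 0.1% Triton X-100). The NAAA substrate was PAMCA (hexadecanamide of 7-amino-4-methylcoumarin).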
# [8] = Chemical stability in PBS at pH 7.4 assessed as parent compound remaining at 1 uM at 37 degC after 24 hrs in presence of 10% MeCN by UPLC-MS method; format: physicochemical; settings: read-out: Stability; in short: as §1
# [9] = biological target: T4, Acid ceramidase (Homo sapiens) (UniProt Q13510); assay: Inhibition of human acid ceramidase expressed in HEK293 cells at 50 uM using N-[(1S,2R)-2-hydroxy-1-(hydroxymethyl)-4-(2-oxochromen-7-yl)-oxybutyl]dodecanamide as substrate preincubated for 10 mins followed by substrate addition measured after 3 hrs by fluorescence assay relative to control; format: cell-based; in short: as §3
# T4 sequence (whole entry): T3 sequence (Q13510 whole entry)
# Rattus norvegicus = assay: Oral bioavailability in Sprague-Dawley rat at 10 mg/kg after 15 to 1440 mins by UPLC/MS analysis; format: ADME, organism-based; settings: in vivo
Compound,IC50 [1] [nM],half-life at 1 µM [2] [min],half-life at 2 µM [4] [min],half-life at 2 µM [6] [min],inhibition [7] [%],also measured
CON1C[C@H](NC(=O)OCCCCC2CCCCC2)C1=O,16,–,–,–,–,–
COC(=O)N1C[C@H](NC(=O)OCCCCC2CCCCC2)C1=O,7180,–,–,–,–,–
C[C@H]1[C@H](NC(=O)OCCCCC2CCCCC2)C(=O)N1Oc1ccc(S(C)(=O)=O)cc1,–,727,< 5,< 5,> 50,inhibition (Mus musculus [3]): Active; inhibition (Mus musculus [5]): Active; IC50 (Acid ceramidase): 2020 nM
C[C@H]1[C@H](NC(=O)OCCCCC2CCCCC2)C(=O)N1Oc1ccccc1,–,> 1440,< 5,< 5,> 50,"Ratio IC50 (Homo sapiens): 13; remaining at 24 h, 1 µM [8]: 63%; IC50 (Acid ceramidase): 300 nM"
C[C@H]1[C@H](NC(=O)OCCCCC2CCCCC2)C(=O)N1OCCCS(C)(=O)=O,–,> 1440,< 5,< 5,> 50,"Ratio IC50 (Homo sapiens): > 1000; remaining at 24 h, 1 µM [8]: 67%; inhibition [9]: > 50%"
C[C@H]1[C@H](NC(=O)OCCCCC2CCCCC2)C(=O)N1OC(C)(C)C,> 50000,–,–,–,–,–
CON1C(=O)[C@@H](NC(=O)OCCCCC2CCCCC2)[C@@H]1C,–,> 1440,< 5,< 5,> 50,"remaining at 24 h, 1 µM [8]: 97%; inhibition [9]: > 50%"
CCCCCCCCC(=O)N[C@H]1CNC1=O,–,–,130,–,–,F (Rattus norvegicus): 67%
CN1C[C@H](NC(=O)OCCCCC2CCCCC2)C1=O,1980,–,–,–,–,–
CON1C[C@@H](NC(=O)OCCCCC2CCCCC2)C1=O,56,–,–,–,–,–
CC(=O)N1C[C@H](NC(=O)OCCCCC2CCCCC2)C1=O,> 50000,–,–,–,–,–
